PAFAH2 inh = PAFAH2 (human) inhibition; Q99487; recombinant PAFAH2, FP-rhodamine activity probe, fluorescence polarization; inhibition, % at 3.39 µM; 340,000 tested, 0.99% active; AID 492956;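 active means inhibition above the mean over all tested compounds plus 3 SD, cut at about 30% in these data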;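 further: inhibitors block probe labeling of enzyme so polarization drops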
pPAFAH FP inh = inhibitors of human plasma PAF acetylhydrolase (pPAFAH). Q13093. recombinant pPAFAH, FP-rhodamine probe fluorescence polarization. inhibition, % at 3.39 µM. 330,000 tested, 1.5% active. AID 463082;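 active means inhibition above the mean inhibition across the screen plus 3 SD, cut at about 25% in these data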;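 further: inhibitors block binding of the rhodamine activity-based probe so polarization drops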
ASAP1 GAP inh = ASAP1 ArfGAP inhibition; ASAP1-stimulated ARF1 GTP hydrolysis, GDP FP detection; inhibition, % at 16.5 µM; 360,000 tested, 0.19% active; AID 624377; in the data active means inhibition above about 25%
Target sequence (Q9ULH1 325-724 limits assumed): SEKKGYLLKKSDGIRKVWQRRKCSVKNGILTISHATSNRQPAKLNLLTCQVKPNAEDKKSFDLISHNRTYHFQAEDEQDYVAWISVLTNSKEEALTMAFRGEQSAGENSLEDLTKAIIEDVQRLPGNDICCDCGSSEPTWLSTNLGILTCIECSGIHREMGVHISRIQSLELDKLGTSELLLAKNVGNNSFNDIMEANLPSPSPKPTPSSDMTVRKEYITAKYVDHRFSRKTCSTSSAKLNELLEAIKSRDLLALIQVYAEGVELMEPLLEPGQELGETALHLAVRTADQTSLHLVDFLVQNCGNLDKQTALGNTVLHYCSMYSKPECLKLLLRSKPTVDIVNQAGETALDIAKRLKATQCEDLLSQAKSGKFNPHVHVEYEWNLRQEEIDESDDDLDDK
PAFAH1B2 inh = blocks human PAF acetylhydrolase 1b catalytic subunit 2; 340,000 tested, 1.2% active; AID 492953; recombinant PAFAH1B2, FP-rhodamine activity probe, fluorescence polarization; P68402; inhibition, % at 3.39 µM;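 active means inhibition above the mean of all tested compounds plus 3 SD, cut at about 24% in these data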
PAFAH1B3 inh = blocks human PAF acetylhydrolase 1B catalytic subunit 3. 340,000 tested, 0.28% active. inhibition, % at 3.39 µM. AID 492972. recombinant PAFAH1B3, FP-rhodamine probe, fluorescence polarization. Q15102;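 active means inhibition above the screen-wide average of all tested compounds plus 3 SD, cut at about 25% in these data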
ARFGAP1 inhibitor = rat ARFGAP1 inhibition. Q62848. Arfgap1-stimulated ARF1 GTP hydrolysis, GDP FP detection. inhibition, % at 16.5 µM. 360,000 tested, 0.26% active;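 active means inhibition above a per-plate limit, mean inhibition of low control wells plus 3 SD, cut at about 25% in these data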
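System: truncated rat Arfgap1 GAP domain / Benchmarks: high control wells lacking Arfgap1, low control full reaction with DMSO / Times: compound-enzyme preincubation 20 min, reaction 120 min, detection 60 min, 25 °C / Repeats: one replicate per compound / Also added: human ARF1(Δ1-17)-GTP substrate / Measured by: Tracer-displacement fluorescence polarization with EDTA stop, 620/688 nm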
PAFAH2 confirm = confirmation of human PAFAH2 inhibitors; shares compounds with PAFAH2 inh; recombinant PAFAH2, FP-rhodamine activity probe, fluorescence polarization; inhibition, % at 3.39 µM; 2,300 tested, 65% active;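 active means mean inhibition over three repeats above a set limit taken from the earlier primary screen, cut at about 30% in these data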;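 further: inhibitor blocks binding of rhodamine activity probe so polarization falls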
Hits are given with their value; i = inactive; nt = not tested or not shown. Shown are actives, neighbours in structure and some others; about 2.8% of the full set was active somewhere.

SMILES | PAFAH2 inh | pPAFAH FP inh | ASAP1 GAP inh | PAFAH1B2 inh | PAFAH1B3 inh | ARFGAP1 inhibitor | PAFAH2 confirm
O=C(NC1=C(Nc2ccc(Cl)cc2)C(=O)c2ccccc2C1=O)c1ccccc1 | i | i | i | i | i | i | nt
CC(=O)C(Cc1ccccc1)NC(=O)COC(=O)c1cccc(C)c1[N+](=O)[O-] (centres undefined) | 36 | i | i | i | i | i | i
O=C(COC(=O)/C=C/c1ccc(Cl)cc1)Nc1ccccc1 | 72.9 | i | i | i | i | i | 71.9
O=C(COC(=O)/C=C/c1ccco1)Nc1cc(S(=O)(=O)N2CCOCC2)ccc1Cl | 42 | i | i | i | i | i | 37
N#Cc1c(-c2ccccc2)nc(SCC(=O)NC2CCCCC2)[nH]c1=O | i | i | i | i | i | i | nt
CCN(CC)c1ccc2c(c1)oc(=O)c1c(Cl)cc(=O)oc12 | 36 | i | nt | i | i | nt | i
O=C(Cc1cccc2ccccc12)Nc1ccc(O)cc1C(=O)O | i | i | i | i | i | i | nt
COc1cc(N)c(C(=O)c2nccc3cc(OC)c(OC)cc23)cc1OC | i | i | i | i | i | i | nt
Cc1cc(O)c(/C=N/OCc2ccc(Cl)cc2Cl)c(=O)o1 | 85.0 | i | i | i | i | i | 77.0
Cc1cc(C)n2nc(SCC(=O)N3CCCCC3C)nc2n1 (centres undefined) | i | i | i | i | i | i | nt
CCS(=O)(=O)c1ccc(O)c(NC(=O)COc2ccccc2)c1 | 47.5 | i | i | i | i | i | 43.7
Cc1cccc2c(C(=O)N3CCN(c4ccccn4)CC3)cc(-c3cccc(Br)c3)nc12 | i | i | i | i | i | i | nt
CC(NC(=O)COC(=O)c1c[nH]c2ccccc12)c1ccccc1 (centres undefined) | 55 | i | i | i | i | i | 52
COCC1CCN(C(=O)C2CCC(=O)N(Cc3cccc(F)c3)C2)CC1 (centres undefined) | i | i | i | i | i | i | nt
COCCNc1nc(Oc2ccc(C(N)=O)cc2)c2sccc2n1 | nt | nt | i | nt | nt | i | nt
CCN(CC)c1ccc(S(=O)(=O)N2CCOCC2)cc1NC(=O)COC(=O)/C=C/c1ccco1 | 55 | nt | i | i | i | i | 42
Cc1ccc(C(=O)O/N=C(\c2ccccc2)c2cccnc2)cc1 | 72.6 | i | i | i | i | i | 80.5
COc1ccccc1/C=C/C(=O)OCC(=O)N1c2ccccc2CC1C (centres undefined) | 33.9 | i | i | i | i | i | i
O=C(COC(=O)/C=C/c1ccccc1)NCCC1=CCCCC1 | 45.6 | i | i | i | i | i | 44.4
CC(N)c1csc(Nc2ccc(S(C)(=O)=O)cc2)n1 (centres undefined) | nt | nt | i | nt | nt | i | nt
O=C(Nc1ccc(Cl)cc1)[C@@H]1[C@@H]2C(=O)N(c3ccc(Cl)cc3)C(=O)[C@@H]2[C@H]2C=CC=NN21 | 33 | i | i | i | i | i | i
COc1cccc(NC(=O)COC(=O)c2ccco2)c1 | 68 | i | i | i | i | i | 63
O=C(O)/C(=C\c1ccc(Cl)c([N+](=O)[O-])c1)c1ccc(S(=O)(=O)N2CCCCC2)s1 | 32 | i | i | i | i | i | i
O=C(CCc1nc2sc3c(c2c(=O)[nH]1)CCCC3)N1CCN(c2ccccc2)CC1 | i | i | i | i | i | i | nt
COc1ccc(C(=O)OCC(=O)NC2CCCC2)cc1OC | 75.8 | i | i | i | i | i | 80.3
SMILES | PAFAH2 inh | pPAFAH FP inh | ASAP1 GAP inh | PAFAH1B2 inh | PAFAH1B3 inh | ARFGAP1 inhibitor | PAFAH2 confirm
Cc1ccc(S(=O)(=O)N2CCOCC2)cc1NC(=O)COC(=O)/C=C/c1ccc(F)cc1 | 52.6 | i | i | i | i | i | 47.2
O=C(COC(=O)c1ccco1)NCCc1ccc(Cl)cc1 | 49 | i | i | i | i | i | 31
COc1ccc(-n2cnc3cc(NS(=O)(=O)c4ccc(C)cc4)ccc32)cc1 | i | i | nt | i | i | nt | nt
O=C(NNC(=O)C12CC3CC(CC(C3)C1)C2)c1ccncc1 | i | i | i | i | i | i | nt
CCS(=O)(=O)c1ccc(O)c(NC(=O)NC2CCCCC2)c1 | 81.0 | i | i | i | i | i | 64.2
O=C(NCc1ccco1)c1ccc(-c2ccc3nccn3c2)cc1 | nt | nt | i | nt | nt | i | nt
Cc1ccc(/C(N)=N/OC(=O)c2cccs2)cc1 | i | i | i | i | i | i | nt
N#C/C(=C\c1ccc(O)c(O)c1)S(=O)(=O)c1ccccc1 | 64.0 | i | i | i | i | i | 48.8
O=C(COC(=O)C12CC3CC(CC(C3)C1)C2)Nc1ccc(OC(F)F)cc1 | 67 | i | i | i | i | i | 49
